# Runt-SMMHC FRET – blocks binding of human RUNX1 Runt domain to CBFb-SMMHC; Q01196+Q13951; Cerulean-Runt/Venus-CBFb-SMMHC FRET ratio 530/480, 1 h; inhibition, % at 20 µM; 220,000 tested, 0.74% active; AID 1434;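 active means mean inhibition across duplicate retests at 20 µM reaching about 50%, limit read from the data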;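 further: 0% = DMSO wells and 100% = wells with excess untagged CBFb-SMMHC; inhibitors lower the FRET ratio by blocking Runt binding to CBFb-SMMHC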
# Runt-CBFb FRET – blocks binding of human RUNX1 Runt domain to CBFb; 220,000 tested, 0.46% active; inhibition, % at 20 µM; Q01196+Q13951; Cerulean-Runt/Venus-CBFb FRET ratio 530/480, 1 h;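 active means inhibition over about 50% at 20 µM in the single-dose screen, limit read from the data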;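 further: 0% = DMSO wells and 100% = excess unlabeled CBFb competitor control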
#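 test system = Cerulean-Runt domain fusion protein, energy donor | probe or stimulus = Venus-CBFb binding partner, 100 nM | incubation = two 1 h room-temperature incubations shielded from light | detection = fluorescence energy transfer, 422 nm excitation, 530/480 nm emission | measure = loss of energy transfer signal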
# RanGTP-Imp inh – disruptors of Ran-importin-beta complex formation – biochemical, FRET, CFP-Ran, YFP-importin-beta, homogeneous, primary screen; cell-free CFP-Ran/YFP-importin-beta FRET ratio; inhibition, % (test concentration not listed); 300,000 tested, 1.1% active; AID 2216;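 active means more than half of the replicate wells show a fall in the fluorescence ratio signal beyond about 16%, limit read from the data, passing the limit was not always enough; inconclusive means exactly half of the replicate wells pass the set limit; inactive means fewer than half of replicates pass the limit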;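 further: 0% = DMSO wells and 100% = Ran loaded with GDP instead of GTP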
# AI-2 QS modul – modulates the Vibrio harveyi AI-2 quorum sensing system; Vibrio harveyi JMH597 AI-2 luminescence/OD600 ratio, 9 h; hits give low values; strain lacks LuxN and CqsS sensors; 0 = neutral-control median; activity change, % at 7.5 µM; 300,000 tested, 0.4% active; AID 2094; in the data active means activity change below about -75%, passing the limit was not always enough; inconclusive means no clear call, values can overlap the other calls;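 further: luminescence divided by OD600 gain over 9 h not by final OD600 alone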
# Wee1 stabilizer – blocks degradation of human Wee1 kinase; P30291; 220,000 tested, 1.2% active; HeLa Luc-Wee1K328M stability, luciferase luminescence; 100% = proteasome inhibitor MG132 effect; reporter increase, % at 5 µM;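 active means activation above the mean of all tested compounds plus 3 SD, set per screening run, cut at about 8.8% in these data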;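 further: cells exposed to compound for 20 h before luminescence read; 0% = DMSO alone and 100% = MG132 at 30 µM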
# Target sequence (P30291 whole entry K328M): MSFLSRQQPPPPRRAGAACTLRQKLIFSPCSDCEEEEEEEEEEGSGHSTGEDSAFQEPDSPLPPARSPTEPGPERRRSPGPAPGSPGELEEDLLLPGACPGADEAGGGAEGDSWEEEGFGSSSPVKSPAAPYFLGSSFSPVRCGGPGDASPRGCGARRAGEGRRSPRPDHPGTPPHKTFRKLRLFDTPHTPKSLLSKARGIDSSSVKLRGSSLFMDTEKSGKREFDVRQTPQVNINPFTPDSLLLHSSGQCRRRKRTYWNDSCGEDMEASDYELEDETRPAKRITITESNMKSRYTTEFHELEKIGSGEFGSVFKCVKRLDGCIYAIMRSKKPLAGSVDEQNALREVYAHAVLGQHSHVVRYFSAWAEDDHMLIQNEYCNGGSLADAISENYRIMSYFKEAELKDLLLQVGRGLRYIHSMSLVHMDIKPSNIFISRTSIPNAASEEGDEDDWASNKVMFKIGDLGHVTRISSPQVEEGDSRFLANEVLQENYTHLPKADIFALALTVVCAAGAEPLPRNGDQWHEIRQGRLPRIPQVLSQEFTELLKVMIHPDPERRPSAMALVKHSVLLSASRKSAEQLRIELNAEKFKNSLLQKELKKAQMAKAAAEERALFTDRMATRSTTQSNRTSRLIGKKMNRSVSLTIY
# KLK7 zymogen act – proKLK7 (human) activation, primary screen. 370,000 tested, 0.9% active. P49862. activation, % at 7 µM. purified proKLK7, EDANS-DABCYL substrate fluorescence; 100% is mature enzyme control, 0% vehicle;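 active means activation above the mean of all tested compounds plus 3 SD, computed per campaign excluding outliers beyond control limits, cut at about 13% in these data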
# The depositor's hits bear a star; ? = inconclusive; . = no result given. An excerpt weighted towards active compounds, which were near 2.9% of everything screened.
SMILES,Runt-SMMHC FRET,Runt-CBFb FRET,RanGTP-Imp inh,AI-2 QS modul,Wee1 stabilizer,KLK7 zymogen act
OC(c1ccccc1)(c1nc(-c2ccccc2)cs1)C(F)(F)F (configuration not stated),.,.,.,.,.,0
C=C1c2ccc(C)cc2NC(=O)N1c1ccccc1,7,4,2,9,-1,.
Cc1ccc(C)c(NC(=O)CN(C)C(=O)c2cc(C3CC3)nn2-c2ccccc2)c1,.,.,.,.,.,1
COc1ccc(-n2c(=S)[nH]c3sc4c(c3c2=O)CCN(C)C4)cc1,39,14,23*,2,-3,.
O=C(COC(=O)CCC(NC(=O)OCc1ccccc1)C(=O)OCC(=O)Nc1ccccc1)Nc1ccccc1 (configuration not stated),-2,-2,-3,7,0,1
COc1ccc(Cl)c2c1[nH]c1nc(SCc3ccccn3)nnc12,-11,-11,-6,19,8,0
CCOc1ccc(Cc2nc(N)nc(N)n2)cc1,0,-1,-3,17,7,-1
O=C(COc1ccc([N+](=O)[O-])cc1)NNC(=S)NC(=O)c1ccc(Br)cc1,11,37,-3,-127*,-2,0
CC(C)N1CCN(CC#Cc2ccccc2)CC1CCO (configuration not stated),.,.,1,5,0,0
COc1ccccc1OCC(=O)N/N=C/C=C/c1ccc([N+](=O)[O-])o1,-20,-10,-5,-94*,0,0
COc1cccc2sc3ccc(C#CC4(N)CCCCC4)cc3c(=O)c12,.,.,55*,18,.,-12
CCCCNC(=O)/C=C1\Sc2ccccc2NC1=O,3,1,32*,19,-2,1
Cc1ccc2sc(NC(=O)CSc3nc(C)cc(C)c3C#N)nc2c1,56*,12,8,21,0,-8
CN1CCc2c(sc(NC(=O)c3ccc(S(=O)(=O)N4CCCC4)cc3)c2C(N)=O)C1,.,.,41*,13,.,1
CCOC(=O)[C@@H]1[C@H]2COc3cc(OC)ccc3[C@@H]2N2C(=O)N(c3ccccc3)C(=O)[C@@]12C,.,.,.,.,.,0
Cc1ccc2[nH]cc(CCNC(=O)c3ccc4c(c3)OCO4)c2c1,.,.,-1,-80*,.,0
Cc1ccc(S(=O)(=O)N2CCOCC2)cc1C(=O)O,1,0,1,22,0,-1
O=C(NC(Cc1ccccc1)C(=O)O)/C(=C/c1ccc(Br)cc1)NC(=O)c1ccc(Br)o1 (configuration not stated),.,.,24*,0,.,0
O=C1NC(c2ccc3c(c2)OCO3)c2c(-c3ccccc3)n[nH]c21 (configuration not stated),.,.,.,.,.,0
C[C@H](O)[C@@H]1C(=O)N2CCc3c([nH]c4ccccc34)[C@@H]2C[C@@H]1N(C)C(=O)Nc1cccc2ccccc12,.,.,.,.,.,9
C=CCNC(=O)c1cccc(Br)c1,-2,3,24*,13,-4,0
Cc1cc(=O)oc2cc(OCC(=O)c3ccccc3)ccc12,.,.,3,-6,.,1
O=C(N/N=C/c1ccc(-c2cccc([N+](=O)[O-])c2)o1)c1ccccc1O,4,4,4,0,5,0
COc1ccc(S(=O)(=O)C(C#N)c2nc3ccccc3nc2N2CCC(C)CC2)cc1 (configuration not stated),-6,-1,27*,37,.,1
CCOC(=O)C1=C(C)NC(=O)CC1c1ccccc1 (configuration not stated),-1,1,8,32,1,0
SMILES,Runt-SMMHC FRET,Runt-CBFb FRET,RanGTP-Imp inh,AI-2 QS modul,Wee1 stabilizer,KLK7 zymogen act
Cc1ccc(NC(=O)CCC(=O)N2CCC(C)CC2)c([N+](=O)[O-])c1,.,.,2,29,.,0
N#C/C(=C\c1ccc(OCc2cccc(C(=O)O)c2)cc1)C(=O)NCc1ccco1,-2,3,4,11,9.2*,0
CNC(=O)c1nnsc1S(=O)(=O)c1ccc(Cl)cc1,8,15,0,-95*,-3,0
CC(=O)c1ccc(NC(=O)C(C)OC(=O)c2cccc(-n3cnnn3)c2)cc1 (configuration not stated),.,.,5,23,.,0
CC(CCCC(C)(C)O)CC1C2=C(CCCC2=O)OC2=C1C(=O)CCC2 (configuration not stated),-6,-2,-1,16,2,1
Cc1ccc(S(=O)(=O)NCC2CCC(C(=O)NCCCOC(C)C)CC2)cc1 (configuration not stated),-1,-2,1,30,3,.
CC(=O)NCC(=O)NC1CC(C)(C)Cc2c1cnn2-c1ccccc1 (configuration not stated),.,.,3,6,.,0
CN(C)c1ccc(/C=N/NS(=O)(=O)c2ccc(Br)cc2)cc1,2,1,-5,-92*,2,0
CCOC(=O)c1c(NC(=O)C2COc3ccccc3O2)sc2c1CCN(Cc1ccccc1)C2 (configuration not stated),48,49,90*,33,-4,-4
CN(C)C(=O)CN1c2cccc3cccc(c23)S1(=O)=O,.,.,?,-7,.,7
Cc1ccc(CSc2nnc(CNc3ccc(F)cc3)o2)cc1,-1,-3,-9,-4,9.6*,1
CC(=O)Nc1ccc(-c2ccnc3c2CC(C(=O)NCC2CCOCC2)O3)cc1 (configuration not stated),.,.,.,.,.,0
CN(Cc1ccccc1)c1nc(-c2cccc([N+](=O)[O-])c2)nc2ccccc12,1,0,3,25,11*,0
Cn1c(=O)c(=O)n(C)c2cc(S(=O)(=O)N3CCCC3C(=O)NCc3ccco3)ccc21 (configuration not stated),-3,4,5,13,9.0*,0
CCCc1cc(=O)oc2cc(OCC(=O)N3CC[C@@]4(O)CCCC[C@H]4C3)ccc12,.,.,.,.,.,1
CC(=O)C1=C(C)N(Cc2ccc(Br)cc2)C(=S)NC1c1ccc(F)cc1 (configuration not stated),.,.,.,.,.,0
CCOC(=O)c1c(NC(=S)Nc2ccccc2)sc2c1CCCCC2,7,2,2,31,-1,.
COc1ccc(-c2cc(=O)n(-c3nc4ccccc4[nH]3)[nH]2)cc1,-7,6,56*,28,-1,-2
Cc1ccc(N(CCC#N)C(=O)COC(=O)C2CCN(S(=O)(=O)c3ccc4c(c3)OCCO4)CC2)cc1,.,.,-1,20,.,0
O=S(=O)(c1ccc(Oc2ccc(S(=O)(=O)N(CCO)CCO)cc2)cc1)N(CCO)CCO,1,0,-2,29,4,0
COC(=O)CC1COc2ccccc2N1C(=O)c1ccc(Cl)cc1 (configuration not stated),1,-1,179*,-1,1,-1
CC(=O)NS(=O)(=O)c1ccc(N2C(=O)c3ccccc3C2=O)cc1,2,1,20*,12,2,0
c1ccc(-c2cn3nc4c(nc3n2)CCCC4)cc1,-4,2,83*,9,-1,0
CN1CCc2c(sc(NC(=O)C3CCCN3S(=O)(=O)c3ccc(Cl)s3)c2C(N)=O)C1 (configuration not stated),.,.,164*,9,.,1
Nc1cccc2c1C(=O)N(C(=O)/C=C/c1ccc(F)cc1)C2=O,86*,-58,5,27,4,3
COc1cc2c(cc1OC)CN(C(=O)CCNC(=O)c1ccc(Br)cc1)CC2,.,.,.,.,.,0

# From PubChem BioAssay
